Test results from ChEMBL document CHEMBL4513216, “Probing the Open Global Health Chemical Diversity Library for Multistage-Active Starting Points for Next-Generation Antimalarials” (ACS Infect Dis, 2020).

Assay: Toxicity liver stage against HepG2, at 10uM
Type: cell-based
Set-up: test concentration 10 uM, cell line HepG2-A16-CD81EGFP
Settings: human, HepG2-A16-CD81EGFP cells; read-out: INHIBITION
Summary of the method: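 Uninfected HepG2-A16-CD81EGFP cells, 3 × 10^3 per well, 1536-well, plated on prespotted compound at 10 μM final, parasite-free screening media added to match infected plates; puromycin 10 μM positive, DMSO 0.5% negative; run in parallel with 48 h PbLuc assay at 37 °C, 5% CO2; viability by CellTiter-Glo luminescence, normalized to controls.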

| SMILES | cytotoxicity at 10 µM |
| --- | --- |
| CCc1c(C)nc(SCc2ccccn2)[nH]c1=O | 9.56% |
| CCOc1ccc(NC(=O)c2cnc(N3CCCC3)nc2C)cc1 | -7.81% |
| COc1ccc(CN2CCCC2c2cccc(F)c2)c(OC)c1OC (configuration not stated) | 3.48% |
| COc1ccc(Cl)cc1NCc1nc2[nH]c(C)c(C)c(=O)n2n1 | 0.308% |
| Cc1nc2oc(C(=O)N3CCCC3)c(N)c2c2c1CCCC2 | -6.95% |
| CS(=O)(=O)NCC(Cc1cccc(F)c1)N1CCNC1=O (configuration not stated) | -2.91% |
| O=S(=O)(Nc1cnc(N2CCCC2)nc1)c1ccc(F)cc1F | -14.4% |
| Cn1cnc(S(=O)(=O)NCC2(O)CCc3ccccc3C2)c1 (configuration not stated) | -4.2% |
| Cn1nc(CNC(=O)c2cccc(C(F)(F)F)c2)c2c1CCOC2 | 4.07% |
| Cn1cnnc1S(=O)(=O)C1CCN(S(=O)(=O)c2ccccc2F)CC1 | -2.08% |
| CC1CC2(CCN(C(=O)c3csnn3)CC2)c2ccccc21 (configuration not stated) | -137% |
| c1ccc(NC[C@@H]2CCC[C@@H]3CN(Cc4csnn4)C[C@@H]32)nc1 | -114% |
| COCC(C)NC(=O)c1cn(C(C)(C)C)c2ncccc12 (configuration not stated) | 2.69% |
| CSCCC(CO)NC(=O)c1sc(-c2ccccc2Cl)nc1C (configuration not stated) | 1.11% |
| O=C(Cn1ccc2ccccc21)NCc1ccc(C(=O)O)cc1 | -6.13% |
| COCCO[C@@H]1C[C@H]2CN(C(=O)c3cnccn3)CCN2C1 | -8.58% |
| CC(=O)Nc1ncc(S(=O)(=O)Nc2ccccc2F)s1 | 14.4% |
| Cc1ccc(Cl)cc1N1CCN(CC(=O)NCc2ccco2)CC1 | 1.67% |
| CN(C)CCCNC(=O)c1nnsc1-c1ccccc1 | 5.75% |
| CCn1cc(NC(=O)C(C)n2ncc(Cl)c2C)c(C(=O)NC)n1 (configuration not stated) | 9.51% |
| O=C1CC(c2ccc(F)cc2)c2snc(C(=O)O)c2N1 (configuration not stated) | 0.833% |
| COc1ccc(C2=NOC(C#N)C2)cc1 (configuration not stated) | -11.2% |
| OCCc1cc(C2CCCN2c2ncccn2)n[nH]1 (configuration not stated) | 5.56% |

| SMILES | cytotoxicity at 10 µM |
| --- | --- |
| NC(=O)CN1CCCC(Cc2ccc(N3CCOCC3)nn2)C1 (configuration not stated) | 8.21% |
| CCCn1cc(CN2CCCC2c2cccc(-n3ccnc3)n2)cn1 (configuration not stated) | -19.6% |
| Cc1noc(C)c1-c1cncc(C2CCCN2Cc2nccs2)n1 (configuration not stated) | -14.2% |
| Cc1cc(N(C)C)nc(C2(C)CCCN2C(=O)c2ccccc2)n1 (configuration not stated) | -27.4% |
| CN(C)Cc1ccnc(C2CCCN2Cc2cccc(F)c2F)n1 (configuration not stated) | 2.22% |
| Cc1cc2cc(C(=O)N3C[C@H](O)[C@]4(CCCO4)C3)ccc2o1 | -10.9% |
| c1cnc(N2CCCC(c3cncc(-n4ccnc4)n3)C2)nc1 (configuration not stated) | -11.8% |
| c1cnc(N2CCC(c3n[nH]c4ncccc34)C2)nc1 (configuration not stated) | -4.47% |
| CC1(C(=O)NCc2cccc(C(F)(F)F)c2)CCOCC1 | 7.63% |
| Cc1ccc(-n2nc3n(c2=O)CCN(C(=O)c2ccc(Cl)cc2)C3)cc1 | 6.78% |
| CC(=O)N1CCCN(CCCSCc2ccccc2)CC1 | -4.53% |
| Cc1ccc(CNC(=O)CN(CCC(N)=O)c2ccc(F)cc2)cc1 | -2.62% |
| COc1ccc(CNC(=O)C(NC(=O)Cc2ccccc2)C(C)C)cn1 (configuration not stated) | -0.943% |
| NC(=O)COc1ccc(C2NC(=O)CN2Cc2ccc(Br)cc2)cc1 (configuration not stated) | -7.38% |
| COCCCC(=O)NCc1cccc(NC(N)=O)c1 | 0.808% |
| OCCN(Cc1cccnc1)c1ncc(Br)cn1 | 9.68% |
| CC(NC(=O)NCCC1=CCCCC1)c1nncn1C (configuration not stated) | -11.7% |
| O=C(C1CCCO1)N1CCC(c2nc(-c3ccccc3)n[nH]2)CC1 (configuration not stated) | -10.9% |
| CC1CN(c2ncnc3cccc(F)c23)CCO1 (configuration not stated) | 16.1% |
| CC(CC(=O)NCCCn1cccn1)c1cccnc1 (configuration not stated) | -1.66% |
| CCN(CC1CCCO1)C(=O)CSCC(=O)Nc1ccc(C)cc1 (configuration not stated) | -1.69% |
| Cn1cc(-c2nc(CN3CCn4c(nnc4C4CC4)C3)cs2)cn1 | -1.07% |
| COCCOc1ccc(NC(=O)N2CCOC(C(N)=O)C2)cc1F (configuration not stated) | -140% |

| SMILES | cytotoxicity at 10 µM |
| --- | --- |
| COc1nc(C)ccc1CNC(=O)NC(C)(C)c1ncc(C)s1 | 14.7% |
| CC(C)Cn1cc(NC(=O)NCC2CCN(c3ccccc3)C2)cn1 (configuration not stated) | 2.53% |
| Cn1nc2c(cc1=O)CN(Cc1ccc(-n3cccn3)cc1)CC2 | -141% |
| CCN(Cc1cccc(NC(=O)COCCOC)c1)C(C)=O | -136% |
| COc1ccccc1N1CCC(CNC(=O)N(C)Cc2ccco2)C1 (configuration not stated) | -146% |
| CCCc1nnnn1Cc1cn2c(C)cccc2n1 | -8.51% |
| Cc1cc(CNC(=O)CCN2CCN(c3ccccn3)CC2)c(C)o1 | 1.71% |
| CN(Cc1cc(Cl)ccc1Cl)Cc1ncnn1C | -0.943% |
| CC(=O)c1ccc(Cl)c(Cl)c1OCC(=O)NC(C)C | -9.66% |
| Cc1cc(NC(=O)N(C)C2CCCN(c3ccccc3)C2=O)n(C)n1 (configuration not stated) | 5.42% |
| Cc1cccc(CCC(=O)Nc2cccnc2N2CCC(O)CC2)c1 | -2.25% |
| CC(Nc1ccc(CN2CCCC2=O)cc1)C(=O)N(C)CCC#N (configuration not stated) | 13.7% |
| Cc1ccc(NCc2ccco2)cc1N1CCOC1=O | -10.6% |
| CNC(=O)NCC(CO)Cc1ccccc1OC(F)(F)F (configuration not stated) | 5.97% |
| CC(C)N(C)CCCNC(=O)c1cnc(-c2ccccc2)nc1 | -6.13% |
| CC(C)(C)OC(=O)N1CCCC[C@H]1C(=O)NCc1nccs1 | -9.39% |
| Cc1nc(C)n(C2CCCN(C(=O)CCCn3ccnc3)C2)n1 (configuration not stated) | 2.24% |
| CS(=O)(=O)NCc1nnc2n1CCN(Cc1ccc(F)cc1)C2 | -72.7% |
| O=C(C1CCOC1)N1CCC2(CC1)CN(Cc1nccs1)CCO2 (configuration not stated) | -75% |
| Cc1ccc(C(=O)N2CCN(C)C3(CCC(=O)N(C)CC3)C2)c(F)c1 (configuration not stated) | -1.68% |
| CCCN(Cc1cccnc1)C(=O)C1CCS(=O)(=O)CC1 | -9.03% |
| CCc1nnc(NC(=O)c2ccc(C3CCCN3CC(C)C)s2)s1 (configuration not stated) | 2.14% |
| Cc1nc(NC(=O)NC2CC(=O)N(C(C)C)C2)nn1C(C)C (configuration not stated) | -1.55% |

| SMILES | cytotoxicity at 10 µM |
| --- | --- |
| CC(=O)N1CCN(Cc2ccc3c(c2)OCCO3)CC(O)C1 (configuration not stated) | 4.14% |
| Cc1cnccc1NCCNC(=O)[C@H]1CNC[C@H](C(=O)N2CCCC2)C1 | -124% |
| COc1ccc(-c2noc(Cn3cc(C)cn3)n2)c(OC)c1OC | -8.42% |
| COc1ccc2c(c1)CC(NCCCn1nc(C)nc1C)CC2 (configuration not stated) | -3.27% |
| OCC1(O)CCCN(Cc2ccc(-c3cc[nH]n3)s2)CC1 (configuration not stated) | -141% |
| Cc1cc2cccc(NC(=O)N3CCC(N4CCSCC4)CC3)c2o1 | -3.25% |
| CN(C)c1nccnc1N1CC[C@@]2(O)CCNC[C@H]2C1 | 7.12% |
| COCCCN1C(=O)CC[C@H]2CN(Cc3ccc4occc4c3)CC[C@H]21 | 8.98% |
| O=C(N[C@H]1CN(C2CCOCC2)C[C@@H]1C1CC1)c1ccon1 | 5.21% |
| COc1ccc(F)cc1CN1CCC(O)(CN2CCCCC2)C1 (configuration not stated) | -12% |
| OC1COCCN(Cc2cccc(N3CCOCC3)c2)C1 (configuration not stated) | -12.6% |
| Cc1cc(N2CCC3(CCC(=O)N(CCCO)C3)CC2)nc(N(C)C)n1 | -0.116% |
| CCNc1ncc(C(=O)N(C)C(C)c2ccc3c(c2)OCCO3)cn1 (configuration not stated) | -0.75% |
| Cc1cccc(C)c1NC(=O)c1cccc(N(C)S(C)(=O)=O)c1C | 3.03% |
| CCCc1cc(=O)[nH]c(-c2ccccc2CN(C)CCn2cccn2)n1 | -1.41% |
| O=C(CCn1cncn1)N1CC[C@@H](c2ccc3ccccc3c2)[C@H](O)C1 | -5.16% |
| O=C(O)c1cc(-c2cccs2)nc2c(Br)cnn12 | -9.24% |
| Cc1ccc(=O)n(CC2(O)CCN(Cc3cnc(C)nc3)CC2)n1 | 4.3% |
| Cc1cc(C)n(C2CCCN(C(=O)c3ccc4c(c3)COC4)C2)n1 (configuration not stated) | -6.1% |
| Cc1nc(C)n(C2CCCN(C(=O)c3ccc(O)nc3)C2)n1 (configuration not stated) | -1.95% |
| Cc1cc(C)n(CC2CN(Cc3cc(C)on3)CCO2)n1 (configuration not stated) | -9.71% |
| CCc1noc(CN2CCN(CCO)CC2)n1 | -6.13% |
| CN(CC(=O)N1CCC(C(O)c2ccccc2)CC1)c1cnccn1 (configuration not stated) | -2.9% |

| SMILES | cytotoxicity at 10 µM |
| --- | --- |
| Fc1cccc(-c2nc(CN3CCn4c(nnc4C4CC4)C3)co2)c1 | 4.4% |
| Cc1ccc(NC2CCN(C(=O)c3cccc4ncccc34)CC2)nn1 | 7.51% |
| O=C(Cc1ccc(-n2cccn2)cc1)N1CCN2CCCCC2C1 (configuration not stated) | 4.31% |
| CCc1noc(C(C)N2CCNCC2)n1 (configuration not stated) | -3.46% |
| CC(NC(=O)c1cc(Br)c2c(c1)OCCO2)C(N)=O (configuration not stated) | -1.06% |
| COc1c(C2CCCN2C(=O)c2cncnc2C)c(C)nn1C (configuration not stated) | -6.19% |
| Cc1cnn(C2CCCN(C(=O)CCCOc3cccc(F)c3)C2)c1 (configuration not stated) | 6.71% |
| CC(OCC(F)(F)F)C(=O)Nc1ccc(-n2cncn2)nc1 (configuration not stated) | 3.44% |
| CCOc1ccccc1C1CCCN1 (configuration not stated) | -14.1% |
| CN(C)S(=O)(=O)c1ccc(-c2nc(C#N)c(NC(C)(C)C)o2)o1 | -12.3% |
| c1cc2nccc(CC3CCCN(C4CCOCC4)CC3)c2cn1 (configuration not stated) | -8.24% |
| CNC(=O)CN1CCOCC12CCN(C(=O)c1ccc(C)cc1)CC2 | -87.6% |
| Cn1nnc2c1CCN(Cc1nccs1)C2COCc1ccccc1 (configuration not stated) | -2.01% |
| Cc1ncsc1CN1C[C@@H](OCc2ccncc2)[C@H]2OCCC[C@H]21 | -148% |
| c1cc(CN2C[C@@H]3OCCN(CCN4CCCC4)[C@@H]3C2)co1 | 6.13% |
| CN(C)[C@@H]1CCN(C(=O)Cc2ccc(F)cc2)[C@H]1Cc1ccncc1 | -84.7% |
| COCC1CN(C(=O)Cc2ccccn2)Cc2c1cnn2CC1CC1 (configuration not stated) | -69.1% |
| c1cc(CNCc2ccc(Cn3cncn3)cc2)c2c(c1)OCCO2 | 0.585% |
| CN(C)CCN1CCO[C@@H]2CN(C(=O)c3cccs3)CC[C@@H]2C1 | 1.34% |
| Cc1nc(CN2CCc3ncnc(C4CC4)c3CC2)cs1 | -81.9% |
